The target of the test is T1, AarA (Providencia stuartii, UniProt P46116).
T1 sequence (P46116 1-281): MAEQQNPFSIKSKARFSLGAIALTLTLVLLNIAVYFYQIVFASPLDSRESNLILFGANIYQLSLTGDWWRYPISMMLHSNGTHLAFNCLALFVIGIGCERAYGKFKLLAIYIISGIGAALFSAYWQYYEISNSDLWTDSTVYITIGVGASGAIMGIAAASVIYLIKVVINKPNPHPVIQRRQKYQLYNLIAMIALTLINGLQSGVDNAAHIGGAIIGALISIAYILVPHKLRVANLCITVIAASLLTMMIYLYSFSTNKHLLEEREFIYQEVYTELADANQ
Kind of test: In vitro fluorescent assay. The class given is biochemical. The following applies: SAR. An outline of the steps: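 Fluorogenic KSp21 peptide (600 nM) cleaved at 24−25 °C by 100 nM AarA or 37 nM chymotrypsin. Buffer: 25 mM Hepes pH 7.4, 5 mM EDTA, 5% glycerol, 0.5% DDM and 20% DMSO (final). Compound was preincubated with enzyme for 30 min at 25 °C, and the reaction was started with peptide. Stopped after 50−60 min, still in the linear phase, with 1 M phosphoric acid pH 1.5; fluorescence read.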

Consider `Cc1ccc(S(=O)(=O)N[C@@H](Cc2ccccc2)C(=O)CCl)cc1` [TPCK], for which the “inhibitory activity against AarA in the fluorescent assay (in words)” value was “inactive”.
Consider `Cc1ccc(S(=O)(=O)NC(CCCCN)C(=O)CCl)cc1` (centres unmarked) [TLCK], for which the “inhibitory activity against AarA in the fluorescent assay (in words)” value was “inactive”.

The record behind these values is article PMC3077804 (ACS Chemical Biology, 2010).
